# Assay results reported in the EternaBench riboswitch data.
# Tested on: MS2 coat protein
# Experiment: apparent Kd, MS2 coat protein; higher = weaker binding; RNA-MaP array; FMN 200 µM where present
# In short: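 Stalled E. coli RNA polymerase produced the designs on Illumina sequencing-chip clusters. SNAP-549-labelled MS2 coat protein was added from 0.7 or 1.5 nM, doubling to 3 µM, without and then with constant ligand, in 100 mM Tris-HCl pH 7.5, 80 mM KCl, 4 mM MgCl2, BSA, DTT, yeast tRNA and Tween-20. The apparent Kd is the median of filtered per-cluster fits of green signal normalised to red-channel RNA signal and control-cluster median Fmax.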
# [1] = designed as: ON switch for flavin mononucleotide, no ligand
# [2] = ligand present: flavin mononucleotide, designed as: ON switch for flavin mononucleotide
# [3] = designed as: OFF switch for flavin mononucleotide, no ligand
# [4] = ligand present: flavin mononucleotide, designed as: OFF switch for flavin mononucleotide
Sequence,apparent Kd [1] [nM],apparent Kd [2] [nM],apparent Kd [3] [nM],apparent Kd [4] [nM]
AAAAAAAAAAGACAGGAUAUCCAAAAAAAAACAUGAGGAUCACCCAUGUAAAAAAAAAAAAAAUGGGAGAAGGGUCAAAAAAAAAA,63.2,32.1,–,–
AAAAAAAAAAGUCAGGAUAUGCAGGGCGGGACAUGAGGAUCACCCAUGUGGCGGAAAAAAAAAAAGCAGAAGGGACGAAUAAAAAA,53.2,27.4,–,–
AAAAAAAAGCCCAAGGAUAUCCGGAUGAAGACAUGAGGAUCACCCAUGUGAAAAAAAAAAUAUGAGGAGAAGGUGGGAAAAAAAAA,83.6,61.6,–,–
AAAAAACAAGGAUAUACGCAGGAGGGUUGUCUUAAUUUUUGACAUGAGGAUCACCCAUGUAGAAGGUGUUAAAA,–,–,237,507
AAAAAACAUGAGGAUCACCCAUGUGAGGAUAUGCGAAAAAAAAAAAAAAAAAAAAAAAGCAGAAGGCACAAAAA,–,–,43.9,60.8
AAAAAACAUGAGGAUCACCCAUGUGAGGAUAUGCGAAAAAAAAAAAAAAAAAAAAAAAGUAGAAGGCACAAAAA,–,–,48.5,173
AAAAAGCGAGGAUAUACGAGUCAAAGAAAAGACAAGGAGAAACAUGAGGAUCACCCAUGUAGAAGGCGCAAAAA,–,–,20.5,23.3
AAAAAGGCAGGAUAUACAAAAAAAUUUUUAAAAAAAAAAAAACAUGAGGAUCACCCAUGUAGAAGGGCCAAAAA,–,–,54.2,51.7
AAAAAGGCAGGAUAUACGAGUCAAAGAAAAGACAAAAAGGGACAUGAGGAUCACCCAUGUAGAAGGGCCAAAAA,–,–,36.9,227
AAAAAGUCAGGAUAUACGAAAAAAAAAAAAAAAAAAAAAAAGUAGAAGGGACAUGAGGAUCACCCAUGUAAAAA,–,–,78.2,58.8
AAAAAGUCAGGAUAUCGUAGAAAAAUAUAAAUAAGAAAGUACGAGAAGGGACAUGAGGAUCACCCAUGUAAAAA,–,–,33.1,36.9
AAAAAGUGAGGAUAUGCACUGUCCUGUAGACACGAGCAGUUGUAGAAGGCACAUGAGGAUCACCCAUGUUUAAA,–,–,29.2,25.9
AAAACACAUGAGGAUCACCCAUGUGAGGAUAUCGUGCAGUAGACGAAAGUCUACUGCACGAGAAGGCACAAGGA,–,–,49,81.3
AAAACAUGAGGAUCACCCAUGUAAAGAUCAAUUAAAAUGAGUGAGGAUAUACUAAAUUAUUUAUAGUAGAAGGCACUGGGUACA,25,26.3,–,–
AAAACAUGAGGAUCACCCAUGUAUAGAGCGGUUAAUAAAGGUGAGGAUAUACUAAAUUUUAUAUAGUAGAAGGCACUGGGUACU,26.7,30.5,–,–
AAAACUCACGUAGGAUAUCAUUCCUUAAGGUAGUGAGAAGGACGUGACUACAUGUCCUAAAACAUGAGGAUCACCCAUGUAGGC,–,–,33.5,26.5
AAAACUUCAGAGAAGGACCCAUCGGCGAGAUGGGUAGGAUAUCUGACUUGAGGUGUCCUGACAUGAGGAUCACCCAUGUAUAAA,–,–,418,61.4
AAAAGACAUGAGGAUCACCCAUGUCAGGAUAUCUUCCGUAGGCCGAAUGGCUUCCGGUGGAGAAGGGACAUCGG,–,–,50.7,104
AAAAUACAUGAGGAUCACCCAUGUUAGGAUAUGCAAAGCCCAGUUAGCUUUUGGGUAGGUAGAAGGGACGGGUA,–,–,23.4,20.2

Sequence,apparent Kd [1] [nM],apparent Kd [2] [nM],apparent Kd [3] [nM],apparent Kd [4] [nM]
AAAAUCACAUGAGGAUCACCCAUGUACCGAGCUAGGGCUACAUAGGAUAUGACAAGUAUAGCUUGUCAGAAGGGUGAGUCUCGC,166,258,–,–
AAACACGGACAUGAGGAUCACCCAUGUGGCGAAAGCCUUGGGAGAAGGCCGAUUGCAAAGCAAUCGGAGGAUAUCCAUACCGUG,17.8,6.03,–,–
AAACAUGUCCGAGGAUAUCUGGAAACAUUUUCAAGAGAAGGCGGACAUGAGGAUCACCCAUGUCUCUCCUCAUCAACCACAAAU,–,–,8.83,56.2
AAACCACAUGAGGAUCACCCAUGUCAAGAGAGACUAGGAUAUCUGAAUUAAUUAAAUUAAGGAGAAGGAGUGAAAA,121,64.8,–,–
AAACUGGAGGACAAGGAUAUGUGCUCUACGACAUGAGGAUCACCCAUGUGAGACGUAGUAGUGAAACAGAAGGUGUCCUAUUGUA,20.1,11.6,–,–
AAAGACAGACAUGAGGAUCACCCAUGUUACGAAGAUAAUGGGAGAAGGGCGAUUGCAAAGCAAUCGCAGGAUAUUCGUAUUGUC,21.1,8.93,–,–
AAAGAGACAGGAUAUACAUGGGUGAUAAAAAUCAUGUAAAAACAUGAGGAUCACCCAUGUAGAAGGGUCUCAAA,–,–,26.9,22.8
AAAGCAACAUGAGGAUCACCCAUGUAGGAUAUCGCUAUUGUAAUCAUGAAACAUGAUUACAAUAGCGAGAAGGACAUAUGCUCC,–,–,6.61,11.2
AAAGCAAUGUCAUGCUCACCGGACAGAAGGCAAUGUGGGCAGCCCGACAUGAGGAUCACCCAUGUUGAGGAUAUGUCCCGUCCU,–,–,2.53,2.54
AAAGCGUGAGGAUAUGAGGCGCCGGGCCGGUUGGUGCGGAUUCAGAAGGCACAUGAGGAUCACCCAUGUCGGUA,–,–,41.1,96
AAAGCUUCCGCCACAUGAGGAUCACCCAUGUCGUAACCGGGACAGGAUAUCCUCGAUGUAUUUGCGGAGAAGGGUCGCAGGUUA,77.1,147,–,–
AAAGUGUAAGGAUAUGCUGCUCGUCACUUGCGUGAUGAGUAGCAGAAGGUACAUGAGGAUCACCCAUGUAAAGA,–,–,32.3,40.6
AAAGUGUCAGGAUAUGCGAAGGCAUCUGACAGAUGAGGAUCGCAGAAGGGACAUGAGGAUCACCCAUGUAAAAA,–,–,45.2,122
AAAGUUGGUAGGCCCUCGGAACAUGAGGAUCACCCAUGUAAGGAGGAUAUGCCCGGUACCCGCUGGCAGAAGGCCUUAUAAUAA,–,–,10.5,61.6
AAAUAAAGGAUUAAGGAUAUAUCACAUGAAACAUGAGGAUCACCCAUGUAAUAAUAUAAAGGGUGAUAGAAGGUAGUUUAUAAAUA,415,440,–,–
AAAUCAGUAGGAUAUACGAUUUUGUACUAGACAGAGGAACCACAUGAGGAUCACCCAUGUAGAAGGACUAGAUA,–,–,16.4,13.9
AAAUCGGUAGAGGAUAUUGUACAGGAAACGGUGCGAGAAGGUUGCACAUGAGGAUCACCCAUGUUUAGUUGCGA,–,–,34.9,34
AAAUGCCUGUCGAUGCUCGACAUGAGGAUCACCCAUGUACAGCAGGAUAUGCGGAACUAACUCGUGCAGAAGGGCUGUACCUAA,–,–,102,144
AAAUUAAGAAGAGGAUAUUGACAUGAGGAUCACCCAUGUAUUUGGGAGUGUUUACUGAAUUCUUACGAGAAGGCUUACGAACUU,–,–,–,190

Sequence,apparent Kd [1] [nM],apparent Kd [2] [nM],apparent Kd [3] [nM],apparent Kd [4] [nM]
AAAUUCAGAGGAUAUGCGCAUAGAUAAGACUUUGUUUCUUAACAUGAGGAUCACCCAUGUAGAAGGCUGUACCC,–,–,17.9,20.1
AAAUUGGUAGAGGAUAUCGGAUAGGAUUUACUGCGAGAAGGCUGCACAUGAGGAUCACCCAUGUUCUGUUGCGA,–,–,25.1,26
AACAAAUAUGAUCAUUAUGUAAGGCAGGAUAUCCCACAUGAGGAUCACCCAUGUACAGUACAUAGGGAGAAGGGCCGAAUGGGA,72,6.8,–,–
AACAAGUCAGGAUAUGUUAAAGGUUACGAAAGGGAUAAAGGGCAGAAGGGACAUGAGGAUCACCCAUGUAAUAA,–,–,58,50.2
AACAAUCUAUCUGAGGAUAUCAUGAAAUAAACAUGAGGAUCACCCAUGUGUAGGAAAACUGCAUAUGAGAAGGCAGAUAGAUUGA,930,43.5,–,–
AACACGAGAGGUGUUGUCUAACCACAUGAGGAUCACCCAUGUAAGGAUAUCGCGGCUAUCGGCAUCGAGAAGGUACAGGGAGCA,–,–,16.2,31.4
AACAGCUCGUCAGGAUAUACAACACUGCUUCGGCAGAAUGAUAAGAUAACAUGAGGAUCACCCAUGUAGAAGGGACGAGCUGAA,–,–,6.01,8.32
AACAGCUCGUCAGGAUAUAUUAUCUUUUAAUGUAUUAAUGUACAUGAGGAUCACCCAUGUUGUUUGUAGAAGGGACGAGCUGAA,–,–,8.88,9.34
AACAGGACAGGAUAUACAUGAGGAUCACCCAUGUAGGAAACAAGCAGAGUACCAAAAAGUAGAAGGGUCAUGGA,–,–,60.2,79.5
AACAGUACAGGAUAUACAUGAGGAUCACCCAUGUGAGAAACCACUGGCGUACCAGAAAGUAGAAGGGUACUGGA,–,–,79.7,97.8
AACAGUACAGGAUAUACAUGAGGAUCACCCAUGUGAGCGUUAAGUGCCGUAGCACAAAGUAGAAGGGUACUGGA,–,–,29.9,92.5
AACAGUCUAGAGGAUAUGCUGGAUUAAAAUCUGGCAGAAGGCUGGACAUGAGGAUCACCCAUGUAAAUACUACC,–,–,33.6,162
AACAUCGCAGGAUAUUCGUGCUCAGACAUGAGGAUCACCCAUGUUUGGUGGGUUGGAGAAGGAGAAGGGCGAUGGA,–,–,103,137
AACAUGUCAGGAUAUGCAACAGGAGACUGACACGCGAGUGAGCAGAAGGGACAUGAGGAUCACCCAUGUUCAAA,–,–,19.1,17.4
AACCAACAUGAGGAUCACCCAUGUCAACCCAAGGCAGGAUAUGCGAGAAUAACAAUGGGAGCAGAAGGGCCGACCU,110,54.9,–,–
AACCCUGCCUAGGAUAUACAAAAGUCACAGCUGGUAGAAGGAGGCACAUGAGGAUCACCCAUGUCACCUCGCUU,–,–,13.4,13.7
AACCUAUUACAGAAGGCCAGCUACAUGAGGAUCACCCAUGUCGAGUCAUGGAGGAUAUGUAGUAAUUCACUCACAGAUGAGUAC,28.9,5.78,–,–
AACCUAUUACAGAAGGCCAGCUACAUGAGGAUCACCCAUGUCGAGUCAUGGAGGAUAUGUAGUAAUUUACUCGCGGAUGAGUAA,23.8,5.35,–,–
